{"source": "paper PMC2775413", "about": "(Bioorganic & medicinal chemistry, 2009)", "key": {"[1]": {"assay": "Metabolism of prodrugs in fresh mouse plasma with NADPH regenerating system", "type": "in vitro ADME", "conditions": "37 °C; for Metabolism in fresh mouse plasma (prodrug remaining by HPLC): NADPH regenerating system, over 80 minutes"}, "[2]": {"assay": "Metabolism in fresh mouse brain homogenate with NADPH", "type": "in vitro ADME", "conditions": "PBS pH 7.4, 37 °C, NADPH in excess", "summary_of_the_method": "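Three fresh mouse brains were homogenized in PBS pH 7.4 (1 mL per brain) with NADPH regenerating buffers A and B, then pooled. Test compound was added from a 200 μM stock and incubated at 37 °C for 0, 10, 20 and 40 min. Reactions were stopped by heating to 95 °C for 1 min. HPLC with UV at 310 or 260 nm depending on compound; analyte/internal standard peak-area ratio normalized to t = 0.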"}, "[3]": {"assay": "Anaerobic microsome assay for azide metabolism", "type": "in vitro ADME, rat", "summary_of_the_method": "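Rat liver microsomes, NADPH regenerating system, test azide added from a 100 μM stock. PBS was deoxygenated by N2 bubbling for 15 min. Vials were sealed with septa, the headspace N2-purged and kept under an N2 balloon, and equilibrated at 37 °C. Microsomes were injected through the septum and incubated 0, 10, 20, 40 min. Acetonitrile quench, protein precipitation at 0 °C, supernatant dried, reconstituted in 2% formic acid, HPLC; peak area normalized to t = 0.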"}, "[4]": {"assay": "Mouse brain uptake study after i.p. injection", "type": "in vivo", "conditions": "for Brain AUC over the 20-minute experiment compared with 5: i.p., 5 at 3.7 mg/kg"}, "Standard microsome assay": {"assay": "Standard microsome assay", "type": "in vitro ADME, rat", "conditions": "37 °C"}}}
{"compound": "1-((S)-1-{2-[2-aminoethyl]phenylamino}-5-nitroguanidinopentan-2-ylcarbamoyloxy)ethyl pivalate [Compound 3]", "values": [{"measurement": "Conversion of prodrug to parent compound (4) in mouse plasma", "setting": "[1]; HPLC peak of 4 over time", "result": "converted to the parent compound"}, {"measurement": "Metabolism in fresh mouse plasma (prodrug remaining by HPLC)", "setting": "[1]", "result": "rapid"}, {"measurement": "Metabolism in mouse brain homogenate (compound amount over time)", "setting": "[2]", "result": "decreased over the course of the experiment"}]}
{"compound": "Cc1cc(N)nc(C[C@@H]2CNC[C@@H]2OCCN=[N+]=[N-])c1", "note": "(racemic) [Compound 1, 6-((4-(2-Azidoethoxy)pyrrolidin-3-yl)methyl)-4-methyl-pyridin-2-amine]", "values": [{"measurement": "Formation of amine from azide (mass spectral analysis of reaction mixtures)", "setting": "[3]; anaerobic microsome incubation", "result": "no peak corresponding to the amine"}, {"measurement": "Metabolism in fresh mouse plasma (prodrug remaining by HPLC)", "setting": "[1]", "result": "No significant metabolism"}, {"measurement": "Metabolism in mouse brain homogenate (compound amount over time)", "setting": "[2]", "result": "did not decrease"}]}
{"compound": "CC(=O)N(CCO[C@H]1CNC[C@H]1Cc1cc(C)cc(N)n1)CCc1cccc(F)c1", "note": "(racemic) [Compound 6, N-(2-(4-((6-Amino-4-methylpyridin-2-yl)-methyl)pyrrolidin-3-yloxy)ethyl)-N-(3-fluoro-phenethyl)acetamide]", "values": [{"measurement": "Time of peak brain concentration", "setting": "[4]; mouse, i.p. 4.1 mg/kg, 20-minute experiment", "result": 5, "unit": "min"}, {"measurement": "Brain AUC over the 20-minute experiment compared with 5", "setting": "[4]; mouse", "result": "roughly the same"}]}
{"compound": "COC(=O)N(CCO[C@H]1CNC[C@H]1Cc1cc(C)cc(N)n1)CCc1cccc(F)c1", "note": "(racemic) [Compound 7, Methyl 2-(4-((6-amino-4-methylpyridin-2-yl)-methyl)pyrrolidin-3-yloxy)ethyl(3-fluoro-phenethyl)carbamate]", "values": [{"measurement": "Tmax", "setting": "[4]; mouse, plasma, ip, 4.3 mg/kg", "result": 5, "unit": "min"}]}
{"compound": "Cc1cc(N)nc(C[C@@H]2CNC[C@@H]2OCCNCCc2cccc(F)c2)c1", "note": "[Compound 5]", "values": [{"measurement": "Amount of compound lost with rat liver microsomes", "setting": "Standard microsome assay; over 30 minutes, in presence and absence of NADPH", "result": "approximately 20%"}, {"measurement": "Toxicity in mice", "setting": "[4]; i.p. injection at 3.7 mg/kg", "result": "no toxicity was observed"}]}
{"compound": "Cc1cc(N)nc(C[C@@H]2CNC[C@@H]2OCCN(CCc2cccc(F)c2)C(=O)OCc2ccccc2)c1", "note": "[Compound 8, Benzyl 2-(4-((6-amino-4-methylpyridin-2-yl)-methyl)pyrrolidin-3-yloxy)ethyl(3-fluoro-phenethyl)carbamate]", "values": [{"measurement": "Peak plasma concentration", "setting": "[4]; mouse, i.p. 5.1 mg/kg, 20-minute experiment", "result": "around 1 μM"}, {"measurement": "Brain AUC over the 20-minute experiment compared with 5", "setting": "[4]; mouse", "result": "much lower"}]}
{"compound": "Cc1cc(-c2ccccc2)nnc1NCCN1CCOCC1", "note": "[minaprine, reference compound]", "values": [{"measurement": "Metabolism by microsomes under anaerobic conditions", "setting": "[3]; 37 °C, deoxygenated buffer, nitrogen atmosphere, NADPH", "result": "metabolized readily"}, {"measurement": "Concentration remaining with microsomes at 20 min", "setting": "Standard microsome assay; 20 min", "result": "not quantifiable"}]}
